ChEMBL document CHEMBL3352487, “Synthesis, antibacterial activity, and biological evaluation of formyl hydroxyamino derivatives as novel potent peptide deformylase inhibitors against drug-resistant bacteria” (Eur J Med Chem, 2014)
≈ marks a conversion by molar mass, not a printed value.

Tests used:
[1] = Oral bioavailability in Sprague-Dawley rat at 25 mg/kg; type: ADME, organism-based; details: in vivo
[2] = Solubility of the compound in artificial gastric juice measured every 2 hrs for 12 hrs by HPLC analysis; type: ADME; details: simulated gi fluid
[3] = test system: Staphylococcus epidermidis; assay: Antimicrobial activity against Staphylococcus epidermidis after 24 hrs by broth microdilution method; type: functional
How it was run: (§1)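 Broth microdilution following NCCLS M7-A4; ATCC strains and clinical isolates from a provincial hospital.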

Streptococcus pneumoniae [4] = assay: Antimicrobial activity against Streptococcus pneumoniae 1629 after 24 hrs by broth microdilution method; type: functional; details: Streptococcus pneumoniae, 1629, 24 h; how it was run: as §1
[5] = Acute toxicity in iv dosed KM mouse measured for 14 days; type: organism-based; details: in vivo
How it was run: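 Outbred KM mice (SPF, 20–25 g; nine male, ten female) given a single tail-vein i.v. dose of 100 or 250 mg/kg, formulated in PBS pH 6.5 containing 20% DMSO. Behaviour, weight, coat, anal temperature, food and water intake, and excreta monitored daily for 14 days, then necropsy.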

Staphylococcus aureus [6] = assay: Antimicrobial activity against Staphylococcus aureus isolate NEQAS 4158 after 24 hrs by broth microdilution method; type: functional; details: isolate NEQAS 4158, 24 h; how it was run: as §1
Staphylococcus aureus [7] = assay: Antimicrobial activity against Staphylococcus aureus isolate MILES HALL after 24 hrs by broth microdilution method; type: functional
How it was run: (§2)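 Broth microdilution following NCCLS M7-A4, using ATCC strains and clinical isolates from a provincial hospital.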

Streptococcus pneumoniae [8] = assay: Antimicrobial activity against Streptococcus pneumoniae N1387 after 24 hrs by broth microdilution method; type: functional; details: N1387, 24 h; how it was run: as §1
[9] = Stability of the compound in artificial gastric juice measured every 2 hrs for 12 hrs by HPLC analysis; type: ADME; details: simulated gi fluid
Streptococcus pyogenes = assay: Antimicrobial activity against Streptococcus pyogenes 1308007P after 24 hrs by broth microdilution method; type: functional; how it was run: as §1
Staphylococcus aureus [10] = assay: Antimicrobial activity against Staphylococcus aureus isolate 929003 after 24 hrs by broth microdilution method; type: functional; details: isolate 929003, 24 h; how it was run: as §1
[11] = Half life in Sprague-Dawley rat at 5 mg/kg, iv; type: ADME, organism-based; design: dose 5 mg/kg, route intravenous; details: in vivo
[12] = Mean residence time (0 to t) in Sprague-Dawley rat at 5 mg/kg, iv; type: ADME, organism-based; design: dose 5 mg/kg, route intravenous; details: in vivo
Mus musculus [13] = assay: Acute toxicity in KM mouse assessed as kidney abnormality at 250 mg/kg, iv measured for 14 days by necropsy; type: organism-based; design: dose 250 mg/kg, route intravenous; details: in vivo, 336 h
How it was run: (§3)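 Outbred KM mice (SPF, 20–25 g; nine male, ten female) given a single tail-vein injection of 100 or 250 mg/kg in PBS pH 6.5 with 20% DMSO over about 60 s. Behaviour, weight, coat colour, anal temperature, food and water intake, and urine and stool weight followed for 14 days. On day 14, gross necropsy of skin, lungs, heart, liver, kidneys and spleen.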

Moraxella catarrhalis = assay: Antimicrobial activity against Moraxella catarrhalis 1502 after 24 hrs by broth microdilution method; type: functional; details: Moraxella catarrhalis, 1502, 24 h; how it was run: as §1
Staphylococcus aureus [14] = assay: Antimicrobial activity against Staphylococcus aureus MRSA08-12 in peritonitis mouse model assessed as mortality of host at 20 mg/kg, iv as single dose relative to control; type: functional
How it was run: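 Outbred KM mice (20–25 g) infected i.p. with a 90–100% lethal dose (5 × 10^7 CFU/mL) in 0.5 mL brain heart infusion broth with 5% mucin. Single i.v. dose of 1.25–20 mg/kg in 20% DMSO, 0.1 mL. Ten mice per dose; daily monitoring for 14 days; ED50 from cumulative mortality by Bliss's method.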

[15] = AUC (0 to infinity) in Sprague-Dawley rat at 25 mg/kg, po; type: ADME, organism-based; design: dose 25 mg/kg, route oral, time infinity; details: plasma
[16] = Volume of distribution at steady state in Sprague-Dawley rat at 5 mg/kg, iv; type: ADME, organism-based; design: dose 5 mg/kg, route intravenous; details: in vivo, read-out: Vdss
Staphylococcus aureus [17] = assay: Antimicrobial activity against Staphylococcus aureus MRSA08-12 in peritonitis mouse model assessed as mortality of host at 2.5 mg/kg, iv as single dose relative to control; type: functional
How it was run: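 KM outbred mice (20–25 g) inoculated intraperitoneally with a 90-to-100%-lethal dose (5 × 10^7 CFU/mL) of MRSA08-12 in 0.5 mL brain heart infusion broth with 5% mucin. Single i.v. dose in 20% DMSO, 0.1 mL; doses 1.25–20 mg/kg, 10 mice per dose. Cumulative mortality tracked daily for 14 days; ED50 by Bliss's method.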

Staphylococcus aureus [18] = assay: Antimicrobial activity against Staphylococcus aureus isolate RN1024 after 24 hrs by broth microdilution method; type: functional; details: isolate RN1024, 24 h; how it was run: as §2
Haemophilus influenzae = assay: Antimicrobial activity against Haemophilus influenzae H128 after 24 hrs by broth microdilution method; type: functional; details: H128, 24 h; how it was run: as §1
Staphylococcus aureus [19] = assay: Antimicrobial activity against Staphylococcus aureus isolate 68/8684 after 24 hrs by broth microdilution method; type: functional; details: isolate 68/8684, 24 h; how it was run: as §1
[20] = Solubility of the compound in artificial intestinal juice measured every 2 hrs for 12 hrs by HPLC analysis; type: physicochemical; details: simulated gi fluid
Staphylococcus aureus [21] = assay: Antimicrobial activity against Staphylococcus aureus isolate CARTER 37 after 24 hrs by broth microdilution method; type: functional; details: isolate CARTER 37, 24 h; how it was run: as §2
Staphylococcus aureus [22] = assay: Antimicrobial activity against Staphylococcus aureus isolate RN4220 pmz1 after 24 hrs by broth microdilution method; type: functional; details: isolate RN4220 pmz1, 24 h; how it was run: as §2
Staphylococcus aureus [23] = assay: Antimicrobial activity against Staphylococcus aureus WCUH29 after 24 hrs by broth microdilution method; type: functional; details: WCUH29, 24 h; how it was run: as §1
Staphylococcus aureus [24] = assay: Antimicrobial activity against Staphylococcus aureus isolate CL 938 after 24 hrs by broth microdilution method; type: functional; details: isolate CL 938, 24 h; how it was run: as §1
Staphylococcus aureus [25] = assay: Antimicrobial activity against Staphylococcus aureus isolate RN1030 after 24 hrs by broth microdilution method; type: functional; details: isolate RN1030, 24 h; how it was run: as §2
Streptococcus pneumoniae [26] = assay: Antimicrobial activity against Streptococcus pneumoniae ERY2 after 24 hrs by broth microdilution method; type: functional; details: ERY2, 24 h; how it was run: as §1
Staphylococcus aureus [27] = assay: Antimicrobial activity against Staphylococcus aureus isolate 934324 after 24 hrs by broth microdilution method; type: functional; details: isolate 934324, 24 h; how it was run: as §1
Staphylococcus aureus [28] = assay: Antimicrobial activity against Staphylococcus aureus isolate 934334 after 24 hrs by broth microdilution method; type: functional; details: isolate 934334, 24 h; how it was run: as §1
Mus musculus [29] = assay: Acute toxicity in KM mouse assessed as heart abnormality at 250 mg/kg, iv measured for 14 days by necropsy; type: organism-based; design: dose 250 mg/kg, route intravenous; details: in vivo, 336 h; how it was run: as §3
Staphylococcus aureus [30] = assay: Antimicrobial activity against Staphylococcus aureus isolate SWEETING after 24 hrs by broth microdilution method; type: functional; how it was run: as §2
[31] = Protein binding in CD1 mouse plasma at 2 uM by equilibrium dialysis; type: ADME, cell-free; details: read-out: PPB (converted)
[32] = Clearance in Sprague-Dawley rat at 5 mg/kg, iv; type: ADME, organism-based; design: dose 5 mg/kg, route intravenous; details: in vivo
Staphylococcus aureus [33] = assay: Antimicrobial activity against Staphylococcus aureus MRSA08-12 in peritonitis mouse model administered intravenously as single dose; type: functional; details: MRSA08-12, iv
[34] = AUC (0 to t) in Sprague-Dawley rat at 5 mg/kg, iv; type: ADME, organism-based; design: dose 5 mg/kg, route intravenous; details: plasma
Escherichia coli = assay: Antimicrobial activity against Escherichia coli isolate 3 after 24 hrs by broth microdilution method; type: functional; details: isolate 3, 24 h; how it was run: as §1
Staphylococcus aureus [35] = assay: Antimicrobial activity against Staphylococcus aureus isolate F89 after 24 hrs by broth microdilution method; type: functional; details: isolate F89, 24 h; how it was run: as §1
Staphylococcus aureus [36] = assay: Antimicrobial activity against Staphylococcus aureus after 24 hrs by broth microdilution method; type: functional; how it was run: as §1

Q: Which bioavailability [1] does the source give for `CCCC[C@H](CN(O)C=O)C(=O)N1CC=C[C@H]1C(=O)Nc1ccc(F)c[n+]1[O-]` here?
A: 34.6%

Q: And the solubility [2]?
A: soluble

Q: And the MIC [3]?
A: 1 µg/mL (≈ 2.54 µM)

Q: What about the MIC (Streptococcus pneumoniae [4]) of the same molecule?
A: 1 µg/mL (≈ 2.54 µM)

Q: And the LD50 at 336 h [5]?
A: > 250 mg/kg

Q: What about the MIC (Staphylococcus aureus [6]) of the same molecule?
A: 1 µg/mL (≈ 2.54 µM)

Q: What about the MIC (Staphylococcus aureus [7]) of the same molecule?
A: 0.5 µg/mL (≈ 1.27 µM)

Q: What about the MIC (Streptococcus pneumoniae [8]) of the same molecule?
A: 0.5 µg/mL (≈ 1.27 µM)

Q: And the Stability [9]?
A: Stable

Q: And the MIC (Streptococcus pyogenes)?
A: 2 µg/mL (≈ 5.07 µM)

Q: What about the MIC (Staphylococcus aureus [10]) of the same molecule?
A: 2 µg/mL (≈ 5.07 µM)

Q: What about the half-life [11] of the same molecule?
A: 70.2 min

Q: What about the MRT last [12] of the same molecule?
A: 33.8 min

Q: And the Activity (Mus musculus [13])?
A: Non-toxic

Q: What about the MIC (Moraxella catarrhalis) of the same molecule?
A: ≤ 0.06 µg/mL

Q: And the mortality at 20 mg/kg (Staphylococcus aureus [14])?
A: 10%

Q: What about the AUC(0-inf) [15] of the same molecule?
A: 3390 ng·h/mL

Q: And the Vd [16]?
A: 1.72 L/kg

Q: What about the mortality at 2.5 mg/kg (Staphylococcus aureus [17]) of the same molecule?
A: 80%

Q: What about the MIC (Staphylococcus aureus [18]) of the same molecule?
A: 0.5 µg/mL (≈ 1.27 µM)

Q: And the MIC (Haemophilus influenzae)?
A: 2 µg/mL (≈ 5.07 µM)

Q: What about the MIC (Staphylococcus aureus [19]) of the same molecule?
A: > 16 µg/mL

Q: What about the solubility [20] of the same molecule?
A: soluble

Q: And the MIC (Staphylococcus aureus [21])?
A: 0.5 µg/mL (≈ 1.27 µM)

Q: What about the MIC (Staphylococcus aureus [22]) of the same molecule?
A: 0.5 µg/mL (≈ 1.27 µM)

Q: And the MIC (Staphylococcus aureus [23])?
A: 0.125 µg/mL (≈ 0.317 µM)

Q: What about the MIC (Staphylococcus aureus [24]) of the same molecule?
A: 1 µg/mL (≈ 2.54 µM)

Q: And the MIC (Staphylococcus aureus [25])?
A: 0.5 µg/mL (≈ 1.27 µM)

Q: And the MIC (Streptococcus pneumoniae [26])?
A: 1 µg/mL (≈ 2.54 µM)

Q: And the MIC (Staphylococcus aureus [27])?
A: 1 µg/mL (≈ 2.54 µM)

Q: And the MIC (Staphylococcus aureus [28])?
A: 1 µg/mL (≈ 2.54 µM)

Q: What about the Activity (Mus musculus [29]) of the same molecule?
A: Non-toxic

Q: And the MIC (Staphylococcus aureus [30])?
A: 0.125 µg/mL (≈ 0.317 µM)

Q: And the fraction unbound at 2 µM [31]?
A: 0.467

Q: And the clearance [32]?
A: 46.8 mL/min/kg

Q: And the ED50 (Staphylococcus aureus [33])?
A: 6.25 mg/kg

Q: What about the AUC(0-t) [34] of the same molecule?
A: 1950 ng·h/mL

Q: What about the MIC (Escherichia coli) of the same molecule?
A: 64 µg/mL (≈ 162 µM)

Q: And the MIC (Staphylococcus aureus [35])?
A: 1 µg/mL (≈ 2.54 µM)

Q: What about the MIC (Staphylococcus aureus [36]) of the same molecule?
A: 0.5 µg/mL (≈ 1.27 µM)
